# Measured values as given in ChEMBL document CHEMBL2040792, “New chromene scaffolds for adenosine A(2A) receptors: synthesis, pharmacology and structure-activity relationships” (Eur J Med Chem, 2012).
# Biological target: T1, Adenosine receptor A1 (Homo sapiens) (UniProt P30542)
# T1 sequence (whole entry): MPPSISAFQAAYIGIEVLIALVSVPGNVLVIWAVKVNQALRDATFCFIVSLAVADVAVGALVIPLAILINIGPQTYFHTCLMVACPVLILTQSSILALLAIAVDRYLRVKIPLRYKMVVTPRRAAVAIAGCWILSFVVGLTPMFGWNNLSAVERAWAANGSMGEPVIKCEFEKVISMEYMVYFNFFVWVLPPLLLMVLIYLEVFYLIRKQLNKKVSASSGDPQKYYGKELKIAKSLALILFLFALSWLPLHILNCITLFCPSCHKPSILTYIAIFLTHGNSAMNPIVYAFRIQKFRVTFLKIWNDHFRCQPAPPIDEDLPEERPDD
# Assay: Displacement of [3H]DPCPX from human adenosine A1 receptor expressed in CHO cells at 10 uM after 60 mins by beta scintillation counting
# Assay type: cell-based
# Outline: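 CHO-A1 membranes (15 µg protein) in Hepes/NaCl/MgCl2 buffer with adenosine deaminase, pH 7.4. Test compound at 10 µM with 2 nM [3H]DPCPX, 60 min at 25 °C, in duplicate. Nonspecific binding with 10 µM (R)-PIA. Percent inhibition read after filtration.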
row,Structure (SMILES),inhibition [%]
1,COc1cccc2cc(C(=O)NCCc3ccc(O)cc3)c(=N)oc12,35
2,COCCNC(=O)c1cc2cccc(OC)c2oc1=N,> 70
3,COc1cccc2cc(C(N)=O)c(=N)oc12,> 70
4,COC(=O)/C(C#N)=C/c1cccc(OC)c1O,> 70
5,COc1cccc2cc(C(=O)NC3CCCC3)c(=N)oc12,> 70
6,COc1cccc2cc(C(=O)NCCCN3CCN(CCCNC(=O)c4cc5cccc(OC)c5oc4=N)CC3)c(=N)oc12,> 70
7,COc1cccc2cc(C(=O)NCCCOCCCCOCCCNC(=O)c3cc4cccc(OC)c4oc3=N)c(=N)oc12,30
8,COc1cccc2cc(C(=O)NC3CCCCC3)c(=N)oc12,40

# Biological target: T2, Adenosine receptor A2a (Homo sapiens, UniProt P29274)
# T2 sequence (P29274 whole entry): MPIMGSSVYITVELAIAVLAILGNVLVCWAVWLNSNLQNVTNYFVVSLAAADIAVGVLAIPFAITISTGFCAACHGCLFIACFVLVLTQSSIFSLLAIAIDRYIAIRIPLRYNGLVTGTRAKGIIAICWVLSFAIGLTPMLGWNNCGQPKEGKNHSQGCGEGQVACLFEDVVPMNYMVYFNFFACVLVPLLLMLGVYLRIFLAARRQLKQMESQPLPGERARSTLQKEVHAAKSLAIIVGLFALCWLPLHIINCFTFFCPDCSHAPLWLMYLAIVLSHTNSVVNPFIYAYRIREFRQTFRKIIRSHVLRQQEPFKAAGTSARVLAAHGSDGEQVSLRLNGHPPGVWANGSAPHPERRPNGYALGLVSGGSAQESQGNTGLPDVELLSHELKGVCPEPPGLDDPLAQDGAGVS
# Assay: Antagonist activity at human adenosine A2A receptor expressed in CHO cells assessed as inhibition of NECA-induced cAMP accumulation incubated for 15 mins prior to NECA-induction measured after 15 mins by enzyme immunoassay relative to control
# Assay type: functional, cell-based
# Outline: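 Stably transfected CHO cells grown with dialyzed FBS, washed in DMEM F-12 with 25 mM HEPES pH 7.4 and 30 μM rolipram. Antagonist preincubated 15 min, then NECA (0.1 nM-1 mM) added for a further 15 min. cAMP measured by enzyme immunoassay. NECA curves fitted to a sigmoidal equation; pKB derived from the EC50 shift at one antagonist concentration.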
row,Structure (SMILES),pKb
1,COc1cccc2cc(C(=O)NCCc3ccc(O)cc3)c(=N)oc12,6.54
2,COc1cccc2cc(C(N)=O)c(=N)oc12,6.59
3,COc1cccc2cc(C(=O)NCCCOCCCCOCCCNC(=O)c3cc4cccc(OC)c4oc3=N)c(=N)oc12,6.36
4,COc1cccc2cc(C(=O)NC3CCCCC3)c(=N)oc12,6.1

# Biological target: T3, Adenosine receptor A2b (Homo sapiens) (UniProt P29275)
# T3 sequence (whole entry): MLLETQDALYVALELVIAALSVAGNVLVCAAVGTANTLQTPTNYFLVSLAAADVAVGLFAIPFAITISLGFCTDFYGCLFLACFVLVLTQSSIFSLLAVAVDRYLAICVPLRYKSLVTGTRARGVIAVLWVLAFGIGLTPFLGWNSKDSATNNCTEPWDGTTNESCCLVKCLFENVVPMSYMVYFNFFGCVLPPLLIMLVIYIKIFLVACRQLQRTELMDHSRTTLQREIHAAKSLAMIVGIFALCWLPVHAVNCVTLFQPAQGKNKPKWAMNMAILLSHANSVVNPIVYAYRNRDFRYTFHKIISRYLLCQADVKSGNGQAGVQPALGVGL
# Assay: Displacement of [3H]DPCPX from human adenosine A2B receptor expressed in HEK293 cells at 10 uM after 30 mins by beta scintillation counting
# Assay type: cell-based
# Outline: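 Percent inhibition at 10 µM in HEK-293-A2B membranes (18 µg protein), pH 6.5 Tris buffer with benzamidine, bacitracin and adenosine deaminase. 35 nM [3H]DPCPX, 30 min at 25 °C, in duplicate. Nonspecific binding with 400 µM NECA.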
row,Structure (SMILES),inhibition [%]
1,COc1cccc2cc(C(=O)NCCc3ccc(O)cc3)c(=N)oc12,> 70
2,COCCNC(=O)c1cc2cccc(OC)c2oc1=N,43
3,COc1cccc2cc(C(N)=O)c(=N)oc12,> 70
4,COC(=O)/C(C#N)=C/c1cccc(OC)c1O,> 70
5,COc1cccc2cc(C(=O)NC3CCCC3)c(=N)oc12,47
6,COc1cccc2cc(C(=O)NCCCN3CCN(CCCNC(=O)c4cc5cccc(OC)c5oc4=N)CC3)c(=N)oc12,> 70
7,COc1cccc2cc(C(=O)NCCCOCCCCOCCCNC(=O)c3cc4cccc(OC)c4oc3=N)c(=N)oc12,44
8,COc1cccc2cc(C(=O)NC3CCCCC3)c(=N)oc12,> 70

# Biological target: T4, Adenosine receptor A3 (Homo sapiens) (UniProt P0DMS8)
# T4 sequence (whole entry): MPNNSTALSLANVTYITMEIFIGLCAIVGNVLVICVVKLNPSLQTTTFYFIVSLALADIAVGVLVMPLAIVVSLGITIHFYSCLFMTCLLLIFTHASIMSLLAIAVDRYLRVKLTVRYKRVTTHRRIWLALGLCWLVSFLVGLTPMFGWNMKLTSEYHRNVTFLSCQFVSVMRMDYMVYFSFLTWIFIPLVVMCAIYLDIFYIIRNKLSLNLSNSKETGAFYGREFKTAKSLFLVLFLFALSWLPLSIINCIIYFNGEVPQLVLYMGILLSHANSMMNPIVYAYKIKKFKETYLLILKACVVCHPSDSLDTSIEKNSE
# Assay: Displacement of [3H]NECA from human adenosine A3 receptor expressed in human HeLa cells at 10 uM after 180 mins by beta scintillation counting
# Assay type: cell-based
# Outline: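 HeLa-A3 membranes (90 µg protein) in 50 mM Tris-HCl, 1 mM EDTA, 5 mM MgCl2, 2 UI/mL adenosine deaminase, pH 7.4. Test compound at 10 µM with 30 nM [3H]NECA, 180 min at 25 °C, in triplicate. Nonspecific binding with 100 µM (R)-PIA. Percent inhibition read after GF/B filtration.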
row,Structure (SMILES),inhibition [%]
1,COc1cccc2cc(C(=O)NCCc3ccc(O)cc3)c(=N)oc12,30
2,COCCNC(=O)c1cc2cccc(OC)c2oc1=N,15
3,COc1cccc2cc(C(N)=O)c(=N)oc12,33
4,COC(=O)/C(C#N)=C/c1cccc(OC)c1O,45
5,COc1cccc2cc(C(=O)NC3CCCC3)c(=N)oc12,20
6,COc1cccc2cc(C(=O)NCCCN3CCN(CCCNC(=O)c4cc5cccc(OC)c5oc4=N)CC3)c(=N)oc12,20
7,COc1cccc2cc(C(=O)NCCCOCCCCOCCCNC(=O)c3cc4cccc(OC)c4oc3=N)c(=N)oc12,23
8,COc1cccc2cc(C(=O)NC3CCCCC3)c(=N)oc12,16

# Biological target: T5, Adenosine receptor A2b (Homo sapiens, UniProt P29275)
# T5 sequence (P29275 whole entry): T3 sequence (whole entry)
# Assay: Displacement of [3H]DPCPX from human adenosine A2B receptor expressed in HEK293 cells after 30 mins by beta scintillation counting
# Assay type: cell-based
# Outline: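 HEK-293-A2B membranes (18 µg protein) in 50 mM Tris-HCl, 1 mM EDTA, 10 mM MgCl2, 0.1 mM benzamidine, 10 µg/mL bacitracin, 2 UI/mL adenosine deaminase, pH 6.5, with 35 nM [3H]DPCPX. Nonspecific binding with 400 µM NECA. Incubated 30 min at 25 °C, in duplicate. Six concentrations (10 nM-100 µM); IC50 by nonlinear regression, Ki by Cheng-Prusoff.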
row,Structure (SMILES),Ki [nM]
1,COc1cccc2cc(C(=O)NCCc3ccc(O)cc3)c(=N)oc12,631
2,COc1cccc2cc(C(N)=O)c(=N)oc12,316
3,COC(=O)/C(C#N)=C/c1cccc(OC)c1O,1000
4,COc1cccc2cc(C(=O)NCCCN3CCN(CCCNC(=O)c4cc5cccc(OC)c5oc4=N)CC3)c(=N)oc12,10000
5,COc1cccc2cc(C(=O)NC3CCCCC3)c(=N)oc12,20000

# Biological target: T6, Adenosine receptor A1 (Homo sapiens, UniProt P30542)
# T6 sequence (P30542 whole entry): T1 sequence (whole entry)
# Assay: Displacement of [3H]DPCPX from human adenosine A1 receptor expressed in CHO cells after 60 mins by beta scintillation counting
# Assay type: cell-based
# Outline: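 CHO-A1 membranes (15 µg protein) in 20 mM Hepes, 100 mM NaCl, 10 mM MgCl2, 2 UI/ml adenosine deaminase, pH 7.4, with 2 nM [3H]DPCPX. Nonspecific binding defined with 10 µM (R)-PIA. Incubated 60 min at 25 °C, run in duplicate, then filtered. Six concentrations tested (10 nM-100 µM); IC50 from nonlinear regression, Ki by Cheng-Prusoff.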
row,Structure (SMILES),Ki [nM]
1,COCCNC(=O)c1cc2cccc(OC)c2oc1=N,6310
2,COc1cccc2cc(C(N)=O)c(=N)oc12,398
3,COC(=O)/C(C#N)=C/c1cccc(OC)c1O,2510
4,COc1cccc2cc(C(=O)NC3CCCC3)c(=N)oc12,3160
5,COc1cccc2cc(C(=O)NCCCN3CCN(CCCNC(=O)c4cc5cccc(OC)c5oc4=N)CC3)c(=N)oc12,2510

# Biological target: T2, Adenosine receptor A2a
# Assay: Displacement of [3H]ZM241385 from human adenosine A2A receptor expressed in human HeLa cells at 10 uM after 30 mins by beta scintillation counting
# Assay type: cell-based
# Outline: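 Single-point screen at 10 µM on HeLa-A2A membranes (10 µg protein), Tris/EDTA/MgCl2 buffer with adenosine deaminase, pH 7.4. 3 nM [3H]ZM241385, 30 min at 25 °C, in duplicate. Nonspecific binding with 50 µM NECA. Percent inhibition.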
row,Structure (SMILES),inhibition [%]
1,COc1cccc2cc(C(=O)NCCc3ccc(O)cc3)c(=N)oc12,> 70
2,COCCNC(=O)c1cc2cccc(OC)c2oc1=N,> 70
3,COc1cccc2cc(C(N)=O)c(=N)oc12,> 70
4,COC(=O)/C(C#N)=C/c1cccc(OC)c1O,> 70
5,COc1cccc2cc(C(=O)NC3CCCC3)c(=N)oc12,> 70
6,COc1cccc2cc(C(=O)NCCCN3CCN(CCCNC(=O)c4cc5cccc(OC)c5oc4=N)CC3)c(=N)oc12,> 70
7,COc1cccc2cc(C(=O)NCCCOCCCCOCCCNC(=O)c3cc4cccc(OC)c4oc3=N)c(=N)oc12,> 70
8,COc1cccc2cc(C(=O)NC3CCCCC3)c(=N)oc12,> 70

# Biological target: T2, Adenosine receptor A2a
# Assay: Displacement of [3H]ZM241385 from human adenosine A2A receptor expressed in human HeLa cells after 30 mins by beta scintillation counting
# Assay type: cell-based
# Outline: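 HeLa-A2A membranes (10 µg protein) in 50 mM Tris-HCl, 1 mM EDTA, 10 mM MgCl2, 2 UI/mL adenosine deaminase, pH 7.4, with 3 nM [3H]ZM241385. Nonspecific binding with 50 µM NECA. Incubated 30 min at 25 °C, in duplicate. Six concentrations (10 nM-100 µM); IC50 by nonlinear regression, converted to Ki by Cheng-Prusoff.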
row,Structure (SMILES),Ki [nM]
1,COc1cccc2cc(C(=O)NCCc3ccc(O)cc3)c(=N)oc12,126
2,COCCNC(=O)c1cc2cccc(OC)c2oc1=N,501
3,COc1cccc2cc(C(N)=O)c(=N)oc12,79.4
4,COC(=O)/C(C#N)=C/c1cccc(OC)c1O,316
5,COc1cccc2cc(C(=O)NC3CCCC3)c(=N)oc12,398
6,COc1cccc2cc(C(=O)NCCCN3CCN(CCCNC(=O)c4cc5cccc(OC)c5oc4=N)CC3)c(=N)oc12,316
7,COc1cccc2cc(C(=O)NCCCOCCCCOCCCNC(=O)c3cc4cccc(OC)c4oc3=N)c(=N)oc12,398
8,COc1cccc2cc(C(=O)NC3CCCCC3)c(=N)oc12,398
